The record followed here is ChEMBL document CHEMBL4715734, “Discovery of the Potent and Selective M1 PAM-Agonist N-[(3R,4S)-3-Hydroxytetrahydro-2H-pyran-4-yl]-5-methyl-4-[4-(1,3-thiazol-4-yl)benzyl]pyridine-2-carboxamide (PF-06767832): Evaluation of Efficacy and Cholinergic Side Effects” (J Med Chem, 2016).

Series [1] has as its system Rattus norvegicus. In words: Reversal of scopolamine-induced spatial learning in Wistar rat model at 0.32 mg/kg, po administered 15 min before training followed by 30 mins later administration with scopolamine measured after 24 hrs by Morris water maze test.
Series [2] is described as follows: Toxicity in dog assessed as salivation at 15 mg/kg, po using spray-dried dispersion formulation. The class given is organism-based, Canis lupus familiaris. As to conditions: in vivo.
Series [3] in a line: Toxicity in male rat assessed as increase in body weight at 30 mg/kg, po administered for 14 days. The conditions noted are these: in vivo, 336 h.
Series [4] can be described thus: Toxicity in male Beagle dog assessed as effect on heart rate at 3 mg/kg, po observed upto 9 hrs post last dose by telemetry. The class given is organism-based, Canis lupus familiaris. The conditions noted are these: in vivo. The method, boiled down:
(§1)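 Crossover telemetry study in dogs at three oral doses (0.3, 1 and 3 mg/kg), N=4. Endpoints were blood pressure, maximum systolic left ventricular pressure, LV +dP/dt max, activity, heart rate, and RR, QT and QTc intervals, followed up to 9 h post dose.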

Series [5] can be described thus: Toxicity in male Beagle dog assessed as decrease in QT interval at 3 mg/kg, po administered as single dose observed upto 9 hrs post last dose by telemetry. Type of series: organism-based, Canis lupus familiaris. As to conditions: in vivo. Summed up:
as §1

Series [6] addresses T1, Muscarinic acetylcholine receptor M2 (Homo sapiens, UniProt P08172).
T1 sequence (P08172 whole entry): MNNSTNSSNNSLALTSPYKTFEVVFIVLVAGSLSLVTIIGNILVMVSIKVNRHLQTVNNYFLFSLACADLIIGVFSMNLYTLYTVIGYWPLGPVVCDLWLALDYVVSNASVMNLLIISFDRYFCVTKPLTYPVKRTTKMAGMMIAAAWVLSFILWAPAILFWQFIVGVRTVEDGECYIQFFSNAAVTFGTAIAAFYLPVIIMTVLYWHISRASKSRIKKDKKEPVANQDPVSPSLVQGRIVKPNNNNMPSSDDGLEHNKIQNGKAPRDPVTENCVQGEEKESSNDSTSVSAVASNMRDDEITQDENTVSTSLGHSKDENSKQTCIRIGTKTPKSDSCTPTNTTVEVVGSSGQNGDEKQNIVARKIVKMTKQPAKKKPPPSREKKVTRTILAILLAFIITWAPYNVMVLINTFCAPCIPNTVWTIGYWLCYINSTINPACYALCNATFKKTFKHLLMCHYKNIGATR
In words: Agonist activity at human recombinant muscarinic M2 receptor stably expressed in HEK cells assessed as increase in cAMP accumulation up to 10 uM measured after 10 mins by GloSensor cAMP Assay. Type of series: cell-based.

Series [7] addresses T2, Muscarinic acetylcholine receptor M5 (Homo sapiens, UniProt P08912).
T2 sequence (P08912 whole entry): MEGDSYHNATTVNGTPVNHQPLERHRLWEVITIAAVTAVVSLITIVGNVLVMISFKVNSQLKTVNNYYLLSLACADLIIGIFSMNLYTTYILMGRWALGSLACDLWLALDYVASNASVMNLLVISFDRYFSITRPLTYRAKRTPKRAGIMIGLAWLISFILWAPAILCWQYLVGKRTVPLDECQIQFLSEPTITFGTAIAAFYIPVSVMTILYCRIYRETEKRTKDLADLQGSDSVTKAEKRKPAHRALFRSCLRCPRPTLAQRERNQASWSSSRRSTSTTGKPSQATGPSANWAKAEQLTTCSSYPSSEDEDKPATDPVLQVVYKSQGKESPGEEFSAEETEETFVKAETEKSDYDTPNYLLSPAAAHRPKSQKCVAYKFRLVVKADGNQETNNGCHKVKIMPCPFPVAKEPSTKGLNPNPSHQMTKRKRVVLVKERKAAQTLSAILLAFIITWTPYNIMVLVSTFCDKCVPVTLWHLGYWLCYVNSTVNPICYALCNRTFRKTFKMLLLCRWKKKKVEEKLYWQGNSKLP
In words: Positive allosteric modulation of human recombinant muscarinic M5 receptor stably expressed in CHO cells assessed as increase in Ach-induced accumulation of intracellular calcium level upto 10 uM incubated for 10 mins followed by addition of Ach at EC20 concentration by Fluo-8AM dye based FLIPR TETRA method. Background: Calcium flux is commonly read through the fluorescence of an indicator in the cells.

Series [8] is described as follows: Aqueous solubility of compound at pH 6.5. The class given is physicochemical. As to conditions: buffer.
The nature of series [9]: Unbound plasma concentration in scopolamine-induced Wistar rat model at 0.32 mg/kg, po measured after 1 hr. Type of series: ADME, organism-based. As to conditions: in vivo. Summed up: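 Plasma sampled 1 h after oral dosing in satellite animals (N=2/dose) given the same dosing solution as the water-maze study (suspension in 0.5% methylcellulose in water); unbound concentration reported as the group average.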

Series [10] in a line: fAUC (0 to 24 hrs) in rat at 3 mg/kg, po administered for 14 days. Type of series: ADME, organism-based. As to conditions: in vivo, 336 h, time 14 day. The method, boiled down: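 2-week repeat oral dosing in rats, 0.5% methylcellulose formulation; N=4/sex/dose; doses 3, 10, 30 (males)/15 (females) mg/kg; unbound exposures reported per dose and sex.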
Series [11] is described as follows: Ratio of AUC monkey brain to fAUC in monkey plasma. Type of series: ADME, cell-free, Macaca mulatta. As to conditions: rhesus monkey, in vivo.
Series [12] has as its target Muscarinic acetylcholine receptor M3 (Homo sapiens, UniProt P20309). In words: Positive allosteric modulation of muscarinic M3 receptor (unknown origin) assessed as increase in ACh-induced displacement of [3H]-NMS from M2 receptor. Summed up: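 Cell lines expressing M2 or M3 were used for [3H]NMS binding. Inhibition of binding by ACh was measured in the presence of fixed compound concentrations of 10, 3, 1, 0.3, 0.1 and 0 µM.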
Background: In a radioligand displacement assay an active substance lowers the binding of a labelled ligand.

≈ marks a conversion by molar mass, not a printed value. Calls of active or inactive are those of the source. The calls are words filed in the database; no cut-off is given here.

Muscarinic acetylcholine receptor M3, sequence (P20309 whole entry): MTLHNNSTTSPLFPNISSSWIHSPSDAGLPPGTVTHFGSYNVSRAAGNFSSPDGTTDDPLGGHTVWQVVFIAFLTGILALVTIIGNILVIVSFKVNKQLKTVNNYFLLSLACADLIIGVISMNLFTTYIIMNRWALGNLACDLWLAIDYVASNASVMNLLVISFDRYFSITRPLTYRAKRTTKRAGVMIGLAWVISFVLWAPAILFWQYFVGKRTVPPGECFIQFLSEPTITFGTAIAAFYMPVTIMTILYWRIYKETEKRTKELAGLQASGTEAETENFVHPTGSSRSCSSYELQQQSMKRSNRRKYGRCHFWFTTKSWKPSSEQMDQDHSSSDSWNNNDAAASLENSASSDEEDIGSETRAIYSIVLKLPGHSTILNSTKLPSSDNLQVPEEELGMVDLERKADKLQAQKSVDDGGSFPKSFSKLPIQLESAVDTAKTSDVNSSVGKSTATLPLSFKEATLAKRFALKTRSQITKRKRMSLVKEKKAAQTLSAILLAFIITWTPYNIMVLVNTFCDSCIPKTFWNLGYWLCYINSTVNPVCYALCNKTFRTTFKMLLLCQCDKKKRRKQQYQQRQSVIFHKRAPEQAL

Usually solubility stands for the concentration that dissolves in the medium under given conditions. Regarding `Cc1cnc(C(=O)N[C@H]2CCOC[C@@H]2O)cc1Cc1ccc(-c2cscn2)cc1`, the outcome in series [1] was Active. Besides, the Activity result was “Toxic” in [2]; “Non-Toxic” in series [3]; 25 bpm in [4]; “Toxic” in [5]; “Not Active” in [6]; “Not Active” in series [7]. Also, the Activity entry in [12] was “Not Active”. This molecule also displayed a solubility in series [8] of 2.7 µg/mL (≈ 6.59 µM). Also, the “Cp(f)” value in series [9] came to 3.7 nM. Besides, the fAUC in [10] stood at 1.856 µM·h. Further, in series [11], the “Ratio AUC” value amounted to 0.41.
